Read-outs that look alike come from different tables or passages of the source.
Tests used:
[1] = system: rat sciatic nerve; assay: Sciatic nerve compound action potential; settings: 40 Hz
[2] = system: mice (acetic-acid induced abdominal constriction); settings: cited from earlier work
[3] = system: mice (carrageenan induced paw edema); assay: Carrageenan induced paw edema; format: in vivo, mouse
Method in brief: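 Male CF-1 mice (20–35 g), n=5 per group. Test compound, ibuprofen (100 mg/kg, positive control) or MC vehicle given i.p. 2 h before intraplantar 25 μl λ-carrageenan; an MC/saline group also included. Both paws measured by caliper at baseline and 0.5, 1, 2, 3, 4, 6, 8 and 24 h. % edema = thickness/baseline. Mean ± s.e.m.; Tukey test.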

[4] = system: rats with SNL neuropathy; settings: rat, same paradigm; cited from earlier work
[5] = system: mice (formalin-induced paw licking); assay: Formalin test; format: in vivo, mouse; settings: for reduction of licking-time AUC vs control, acute phase: acute phase 0–10 min; for reduction of licking-time AUC vs control, inflammatory phase: inflammatory phase 10–40 min; for ID50 (dose reducing the nociceptive response by 50% compared to control), acute phase / ID50 (dose reducing the nociceptive response by 50% compared to control), inflammatory phase: i.p.
[6] = system: mice (carrageenan induced heat hyperalgesia); assay: Carrageenan test, heat hyperalgesia; format: in vivo, mouse; settings: for paw thickness an hour following administration: carrageenan injected paw
Method in brief: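 Mice acclimated 1 h on a 30°C plate, then 25 μl carrageenan (20 mg/ml in saline) s.c. into left hind plantar paw. Test compound (10–70 mg/kg), VPA (100 mg/kg) or 0.5% MC given i.p. 15 min before testing at 3 h; Sal/MC and Carr/MC controls; blinded. Radiant heat (35% intensity): flinch latency, mean of two readings 5 min apart, ipsilateral minus contralateral.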

[7] = system: mice (acetic-acid induced abdominal constriction); assay: Acetic acid-induced abdominal constriction; format: in vivo, mouse; settings: for protective index (PI), writhing test: TD50 vs ED50
[8] = system: mice; settings: mouse, in vivo, ip; cited from earlier work
[9] = system: mice (formalin-induced paw licking); settings: same test; cited from earlier work
[10] = system: rats with SNL neuropathy; assay: Spinal nerve ligation; format: in vivo; settings: rat
Method in brief: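 Rats with pre-surgery threshold >15 g underwent L5–L6 spinal nerve ligation under ketamine/xylazine. Test compound at 40, 60 or 80 mg/kg i.p., MC vehicle, or MTMCD positive control, given 7, 14 and 21 days post-surgery. Latin-square design; experimenter blinded. Nine von Frey filaments (0.6–26 g); protected = no response to 15 g. TPE = earliest time of highest mean threshold.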

[11] = Pharmacokinetic study in rats; format: in vivo, rat; settings: 80 mg/kg i.p.
Method in brief: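 Rats given 80 mg/kg i.p. in 0.5% MC, four animals per time point. Cardiac-puncture blood (5 ml) taken at sacrifice at 0.25, 0.5, 1, 1.5, 2 and 4 h. Plasma (3000g, 10 min) held at −80°C, chloroform-extracted with N-methyl VCD internal standard and assayed by GC/MS. Non-compartmental: observed Cmax, CL/F = Dose/AUC, V/F = CL/F divided by terminal slope.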

[12] = Pharmacokinetic study in mice; format: in vivo, mouse; settings: 80 mg/kg i.p.
Method in brief: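 Mice dosed 80 mg/kg i.p. (suspension in 0.5% MC), 4 per time point. Aortic blood collected after sacrifice at 0.25, 0.5, 1, 1.5, 2, 2.5 and 4 h. Heparinised plasma (3000g, 10 min) stored at −80°C. Chloroform extraction with N-methyl VCD internal standard, then GC/MS. Non-compartmental analysis: Cmax observed; CL/F = Dose/AUC; V/F = CL/F ÷ terminal slope.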

[13] = rats, 60 mg/kg, multisol solution, previous study; cited from earlier work
[14] = sedation for the first 15 minutes after dosing

CCN(CC)CC(=O)Nc1c(C)cccc1C [lidocaine, Lidocaine, reference compound]
PAR of the first CAP normalized to baseline, phasic stimulation ([1]; 1mM, baseline 100%): 22.5%
PAR of the last CAP normalized to baseline, phasic stimulation ([1]; 1mM, baseline 100%): 14.7%

CC(=O)Oc1ccccc1C(=O)O [aspirin]
ED50 in the writhing model [2]: 82 to 228 mg/kg

CC(C)Cc1ccc(C(C)C(=O)O)cc1 (stereo not drawn) [Ibuprofen, reference compound]
percent paw thickness following carrageenan injection ([3]; 100 mg/kg i.p., significant after 4 hours (p<0.05)): decreased percent paw thickness
ED50 in the writhing model [2]: 33 mg/kg

NCC1(CC(=O)O)CCCCC1 [gabapentin]
ED50 (antiallodynic, SNL model) [4]: 32 mg/kg

CCCC(CCC)C(=O)O [VPA, valproic acid, reference compound]
ED50 (antiallodynic, SNL model) [4]: 269 mg/kg
licking time ([5]; mice, 70 mg/kg i.p.): unable to reduce the licking time significantly
licking time ([5]; mice, 100 mg/kg i.p.): showed reduction in only one of the two phases evaluated
reduction of licking-time AUC vs control, acute phase ([5]; mice, 300 mg/kg i.p.): 46%
reduction of licking-time AUC vs control, inflammatory phase ([5]; mice, 300 mg/kg i.p.): 75%
ID50 (dose reducing the nociceptive response by 50% compared to control), acute phase ([5]; mice): 136 mg/kg
ID50 (dose reducing the nociceptive response by 50% compared to control), inflammatory phase ([5]; mice): 113 mg/kg
heat hyperalgesia vs Carr/MC ([6]; 100 mg/kg i.p.): not able to reduce heat hyperalgesia
paw thickness an hour following administration [6]: Neither SPD nor VPA decreased paw thickness
ED50 ([7]; Mus musculus, ip, read-out: ED50 in the writhing test): 44 mg/kg
protective index (PI), writhing test [7]: 8.8
number of writhes ([7]; mice, 50 and 100 mg/kg i.p.): significantly reduced the number of writhes
TD50 [8]: 391 mg/kg

COc1ccc2c3c1O[C@H]1[C@@H](O)C=C[C@H]4[C@@H](C2)N(C)CC[C@@]341 [codeine]
potency (effective dose) in the formalin test [9]: 25 to 50 mg/kg

CN1C(C(=O)Nc2ccccn2)=C(O)c2ccccc2S1(=O)=O [piroxicam]
ED50 in the writhing model [2]: 100 mg/kg

CNC(=O)CC1C(C)(C)C1(C)C [MTMCD, N-methyl tetramethylcyclopropyl acetamide, reference compound]
antiallodynic effect vs MC (positive control) ([10]; 80 mg/kg i.p.): antiallodynic effect significantly different than MC

CN1CC[C@]23c4c5ccc(O)c4O[C@H]2[C@@H](O)C=C[C@H]3[C@H]1C5 [morphine]
potency (effective dose) in the formalin test [9]: 5 to 10 mg/kg

CCCC(C(N)=O)C(C)CC (stereo not drawn) [SPD, sec-Butylpropylacetamide]
CL/F [11]: 15 mL/min/kg
peak plasma concentration (Cmax) [11]: 66.2 µg/mL
volume of distribution [11]: 1.1 L/kg
signs of toxicity [11, 14]: not associated with any signs of toxicity except sedation
percent paw thickness up to 24 hours following carrageenan injection ([3]; 70 mg/kg i.p.): did not decrease percent paw thickness
ratio between last and first CAP (Δf), phasic stimulation ([1]; 3mM, baseline 96.5%): 96%
PAR of the first and last CAP normalized to baseline, phasic stimulation ([1]; 3mM, baseline 100%): 90%
potency (effective dose) in the formalin test ([5]; mice): 70 mg/kg
reduction of licking-time AUC vs control, acute phase ([5]; mice, 70 mg/kg i.p.): 55%
reduction of licking-time AUC vs control, inflammatory phase ([5]; mice, 70 mg/kg i.p.): 74%
ID50 (dose reducing the nociceptive response by 50% compared to control), acute phase ([5]; mice): 39 mg/kg
ID50 (dose reducing the nociceptive response by 50% compared to control), inflammatory phase ([5]; mice): 40 mg/kg
protective index (PI), formalin test ([5]; ratio between ID50 and TD50, TD50 from White et al., 2012): 2.2
CL/F [12]: 28.3 mL/min/kg
peak plasma concentration (Cmax) [12]: 77.2 µg/mL
volume of distribution [12]: 0.9 L/kg
signs of toxicity [12, 14]: not associated with any signs of toxicity except sedation
heat hyperalgesia, normalized mean withdrawal time vs Carr/MC ([6]; 70 mg/kg i.p.): statistically different from the Carr/MC group
paw thickness an hour following administration [6]: Neither SPD nor VPA decreased paw thickness
ED50 in the carrageenan model (heat hyperalgesia) ([6]; i.p., at TPE, 95% CI 29.3–110): 49 mg/kg
CL/F [13]: 1.9
protective index (PI), writhing test [7]: 2.2
mean number of writhes ([7]; mice, 30, 50 and 70 mg/kg i.p., p<0.001): significantly reduced
dose of maximum efficacy in the writhing test ([7]; mice, i.p.): 30 mg/kg
ED50 in the writhing test ([7]; mice, i.p., 95% CI 24.3–67 mg/kg (SPD), 18–61mg/kg (VPA)): 40 mg/kg
tactile allodynia compared to control ([10]; 60 and 80 mg/kg i.p., p<0.05): significantly reduced tactile allodynia
time to peak antiallodynic effect (TPE) ([10]; i.p.): 60 min
ED50 (antiallodynic, SNL model) ([10]; i.p., at TPE (60 min), 95% CI of 9–61 mg/kg): 49 mg/kg

Reference: PMC5352298 (Pharmacological research, 2016)
